Broadly, the IC50 is the concentration that gives 50% inhibition. A higher IC50 goes with a need for much substance.

The record followed here is ChEMBL document CHEMBL1157708, “Design, synthesis and primary activity assay of bi- or tri-peptide analogues with the scaffold l-arginine as amino-peptidase N/CD13 inhibitors” (Bioorg Med Chem, 2010).

The target of assay [1] is 72 kDa type IV collagenase (Homo sapiens, UniProt P08253). Description: Inhibition of MMP2 by spectrophotometry. An outline of the steps:
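Gelatinase A (MMP-2) with an in-house synthesized substrate and inhibitor, all in 50 mmol/L sodium borate pH 8.5, incubated 30 min at 37 °C. 0.03% TNBS then added and incubated a further 20 min. Absorbance read at 450 nm.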

Assay [2] has as its target T1, Aminopeptidase N (Sus scrofa, UniProt P15145).
T1 sequence (P15145 whole entry): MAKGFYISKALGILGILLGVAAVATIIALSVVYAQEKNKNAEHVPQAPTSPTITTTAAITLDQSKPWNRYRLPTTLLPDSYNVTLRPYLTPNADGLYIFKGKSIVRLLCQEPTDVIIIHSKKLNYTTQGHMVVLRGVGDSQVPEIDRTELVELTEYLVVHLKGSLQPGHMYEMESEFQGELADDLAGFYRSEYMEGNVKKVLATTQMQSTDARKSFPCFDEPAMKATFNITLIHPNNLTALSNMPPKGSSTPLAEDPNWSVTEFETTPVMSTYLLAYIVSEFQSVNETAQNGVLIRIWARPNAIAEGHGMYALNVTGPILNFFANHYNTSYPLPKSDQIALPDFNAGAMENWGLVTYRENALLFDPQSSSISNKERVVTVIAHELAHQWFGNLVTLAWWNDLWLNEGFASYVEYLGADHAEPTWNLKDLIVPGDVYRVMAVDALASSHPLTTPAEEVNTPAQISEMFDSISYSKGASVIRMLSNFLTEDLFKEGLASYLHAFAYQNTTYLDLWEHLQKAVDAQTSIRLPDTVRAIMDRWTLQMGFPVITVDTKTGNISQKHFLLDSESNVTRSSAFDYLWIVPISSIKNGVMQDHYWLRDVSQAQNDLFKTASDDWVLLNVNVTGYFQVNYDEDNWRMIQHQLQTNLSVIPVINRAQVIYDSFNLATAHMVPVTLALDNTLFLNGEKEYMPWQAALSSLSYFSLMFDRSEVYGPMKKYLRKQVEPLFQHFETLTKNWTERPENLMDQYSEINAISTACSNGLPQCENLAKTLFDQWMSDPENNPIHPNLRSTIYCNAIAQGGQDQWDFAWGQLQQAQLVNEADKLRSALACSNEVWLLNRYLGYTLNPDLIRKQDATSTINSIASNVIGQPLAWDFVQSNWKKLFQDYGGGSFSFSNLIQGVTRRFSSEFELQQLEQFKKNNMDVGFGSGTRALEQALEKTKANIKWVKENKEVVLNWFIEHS
The assay is described as follows: Inhibition of APN from pig kidney microsomes by spectrophotometry. Format: tissue-based.

Where a SMILES comes first, the peptide text is derived from it. [ ]: non-standard residue; d: D form. The star is where a group is joined. Arg(NO2) = N=C(NCCC[C@H](N)C(=O)O)N[N+](=O)[O-]; Boc = CC(C)(C)OC(=O)*; Bz = O=C(c1ccccc1)*; NHOH = ON*

Chain of 72 kDa type IV collagenase (P08253 whole entry): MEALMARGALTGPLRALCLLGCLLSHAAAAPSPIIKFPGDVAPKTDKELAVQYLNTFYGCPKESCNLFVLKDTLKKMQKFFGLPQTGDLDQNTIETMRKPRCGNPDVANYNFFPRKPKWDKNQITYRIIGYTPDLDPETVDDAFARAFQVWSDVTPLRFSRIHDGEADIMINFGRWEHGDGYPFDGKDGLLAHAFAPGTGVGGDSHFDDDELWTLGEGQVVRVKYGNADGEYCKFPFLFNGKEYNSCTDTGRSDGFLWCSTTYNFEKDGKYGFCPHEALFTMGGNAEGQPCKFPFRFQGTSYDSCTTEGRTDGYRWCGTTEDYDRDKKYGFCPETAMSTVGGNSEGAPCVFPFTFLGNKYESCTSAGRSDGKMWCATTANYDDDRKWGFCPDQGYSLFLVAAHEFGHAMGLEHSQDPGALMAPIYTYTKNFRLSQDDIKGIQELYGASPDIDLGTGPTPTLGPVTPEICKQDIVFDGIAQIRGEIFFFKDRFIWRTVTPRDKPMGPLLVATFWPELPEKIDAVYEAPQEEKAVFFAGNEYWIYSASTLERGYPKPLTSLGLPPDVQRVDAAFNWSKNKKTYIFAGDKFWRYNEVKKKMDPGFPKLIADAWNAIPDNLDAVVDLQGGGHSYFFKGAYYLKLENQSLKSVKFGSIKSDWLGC

As to `CC(C)C[C@H](NC(=O)OC(C)(C)C)C(=O)N[C@@H](CCCNC(N)=N[N+](=O)[O-])C(=O)NO`, the results for the 50% inhibitory concentration (IC50) in assay [1] and in assay [2] were 5680 µM and 334 µM, respectively.
`CC(C)C[C@H](N)C(=O)N[C@@H](CCCNC(=N)N[N+](=O)[O-])C(=O)NO` yielded an IC50 in assay [1] of 5310 µM.
Consider `CSCCC[C@H](N)C(=O)N[C@@H](CCCNC(=N)N[N+](=O)[O-])C(=O)NO`, for which, in assay [1], inhibition was half-maximal at 4200 µM (IC50).
Take `CC(C)C[C@H](NC(=O)c1ccc(Cl)cc1Cl)C(=O)N[C@@H](CCCNC(N)=N[N+](=O)[O-])C(=O)NO`: the IC50 in assay [1] was 1540 µM; in assay [2], 7.2 µM.
On to `N=C(NCCC[C@H](NC(=O)[C@H](Cc1ccccc1)NC(=O)c1ccc(Cl)cc1Cl)C(=O)NO)N[N+](=O)[O-]`, for which the results for the IC50 in assay [1] and in assay [2] were 8140 µM and 4.3 µM, respectively.
In the case of `COc1ccc(C(=O)N[C@@H](C)C(=O)N[C@@H](CCCNC(N)=N[N+](=O)[O-])C(=O)NO)cc1`, the IC50 in assay [1] was found to be 8970 µM; in assay [2], 16.3 µM.
For `C[C@H](NC(=O)c1ccc(Cl)cc1Cl)C(=O)N[C@@H](CCCNC(N)=N[N+](=O)[O-])C(=O)NO`, in that order: 1760 µM and 31.4 µM.
The like results for `CC(C)[C@H](NC(=O)c1ccccc1I)C(=O)N[C@@H](CCCNC(N)=N[N+](=O)[O-])C(=O)NO` were, in that order, 1780 µM and 6.7 µM.
Take `CC(C)C[C@H](NC(=O)c1ccccc1Cl)C(=O)N[C@@H](CCCNC(N)=N[N+](=O)[O-])C(=O)NO`: the results for the IC50 in assay [1] and in assay [2] were 630 µM and 4.8 µM, respectively.
For `CC(C)C[C@H](NC(=O)OC(C)(C)C)C(=O)N[C@@H](C)C(=O)N[C@@H](CCCNC(N)=N[N+](=O)[O-])C(=O)NO` (Boc-Leu-Ala-[Arg(NO2)]-{NHOH}), the values for the IC50 in assay [1] and in assay [2] were 2900 µM and 39.5 µM, respectively.
On to `CC(C)C[C@H](NC(=O)OC(C)(C)C)C(=O)NCC(=O)N[C@@H](CCCNC(N)=N[N+](=O)[O-])C(=O)NO` (Boc-Leu-Gly-[Arg(NO2)]-{NHOH}), for which the figures for the IC50 in assay [1] and in assay [2] were 2980 µM and 25.2 µM, respectively.
Turning to `CSCC[C@H](NC(=O)OC(C)(C)C)C(=O)N[C@@H](CCCNC(=N)N[N+](=O)[O-])C(=O)NO` (Boc-Met-[Arg(NO2)]-{NHOH}), the IC50 was 1940 µM in assay [1] and 132 µM in assay [2].
As to `CC(C)C[C@H](NC(=O)[C@H](Cc1ccccc1)NC(=O)OC(C)(C)C)C(=O)N[C@@H](CCCNC(=N)N[N+](=O)[O-])C(=O)NO` (Boc-Phe-Leu-[Arg(NO2)]-{NHOH}), the IC50 in assay [1] was found to be 407 µM; in assay [2], 8.4 µM.
For `CC(C)[C@H](NC(=O)[C@H](Cc1ccccc1)NC(=O)OC(C)(C)C)C(=O)N[C@@H](CCCNC(=N)N[N+](=O)[O-])C(=O)NO` (Boc-Phe-Val-[Arg(NO2)]-{NHOH}), the IC50 amounted to 447 µM in assay [1] and 33.1 µM in assay [2].
For `CC(C)(C)OC(=O)N1CCC[C@H]1C(=O)N[C@@H](Cc1ccccc1)C(=O)N[C@@H](CCCNC(=N)N[N+](=O)[O-])C(=O)NO` (Boc-Pro-Phe-[Arg(NO2)]-{NHOH}), the IC50 in assay [1] came out at 7900 µM; in assay [2], 1340 µM.
Turning to `CC(C)(C)OC(=O)N1CCC[C@H]1C(=O)N1CCC[C@H]1C(=O)N[C@@H](CCCNC(=N)N[N+](=O)[O-])C(=O)NO` (Boc-Pro-Pro-[Arg(NO2)]-{NHOH}), the IC50 was 8360 µM in assay [1] and 42.1 µM in assay [2].
For `CC(C)(C)OC(=O)N1CCC[C@H]1C(=O)N[C@@H](Cc1ccc(O)cc1)C(=O)N[C@@H](CCCNC(=N)N[N+](=O)[O-])C(=O)NO` (Boc-Pro-Tyr-[Arg(NO2)]-{NHOH}), in that order: 4520 µM and 436 µM.
With `CC(C)[C@H](NC(=O)OC(C)(C)C)C(=O)N[C@@H](CCCNC(N)=N[N+](=O)[O-])C(=O)NO` (Boc-Val-[Arg(NO2)]-{NHOH}), the values for the IC50 in assay [1] and in assay [2] were 3460 µM and 201 µM, respectively.
Take `N=C(NCCC[C@H](NC(=O)[C@H](Cc1ccccc1)NC(=O)c1ccccc1)C(=O)NO)N[N+](=O)[O-]` (Bz-Phe-[Arg(NO2)]-{NHOH}): the results for the IC50 in assay [1] and in assay [2] were 1650 µM and 4.2 µM, respectively.
In assay [1], `CC(C)C[C@H](N)C(=O)N[C@@H](C)C(=O)N[C@@H](CCCNC(N)=N[N+](=O)[O-])C(=O)NO` (H-Leu-Ala-[Arg(NO2)]-{NHOH}) yielded an IC50 of 1710 µM. This lies in the millimolar range.
`CC(C)C[C@H](N)C(=O)NCC(=O)N[C@@H](CCCNC(N)=N[N+](=O)[O-])C(=O)NO` (H-Leu-Gly-[Arg(NO2)]-{NHOH}): the IC50 in assay [1] worked out at 3630 µM.
On the same count and under the same terms, the value for `CC(C)C[C@H](NC(=O)[C@@H](N)Cc1ccccc1)C(=O)N[C@@H](CCCNC(=N)N[N+](=O)[O-])C(=O)NO` (H-Phe-Leu-[Arg(NO2)]-{NHOH}) was 514 µM.
For the molecule `CC(C)[C@H](NC(=O)[C@@H](N)Cc1ccccc1)C(=O)N[C@@H](CCCNC(N)=N[N+](=O)[O-])C(=O)NO` (H-Phe-Val-[Arg(NO2)]-{NHOH}), the IC50 in assay [1] amounted to 3160 µM; in assay [2], 98.6 µM.
Consider `NC(=N[N+](=O)[O-])NCCC[C@H](NC(=O)[C@H](Cc1ccccc1)NC(=O)[C@@H]1CCCN1)C(=O)NO` (H-Pro-Phe-[Arg(NO2)]-{NHOH}), for which the concentration for half-maximal inhibition (IC50) worked out at 8050 µM in assay [1] and 364 µM in assay [2].
Consider `N=C(NCCC[C@H](NC(=O)[C@@H]1CCCN1C(=O)[C@@H]1CCCN1)C(=O)NO)N[N+](=O)[O-]` (H-Pro-Pro-[Arg(NO2)]-{NHOH}), for which the IC50 in assay [1] was 8610 µM; in assay [2] it was 65.2 µM.
For `N=C(NCCC[C@H](NC(=O)[C@H](Cc1ccc(O)cc1)NC(=O)[C@@H]1CCCN1)C(=O)NO)N[N+](=O)[O-]` (H-Pro-Tyr-[Arg(NO2)]-{NHOH}), in that order: 7590 µM and 248 µM.
`CC(C)[C@H](N)C(=O)N[C@@H](CCCNC(N)=N[N+](=O)[O-])C(=O)NO` (H-Val-[Arg(NO2)]-{NHOH}): the IC50 in assay [1] was 428 µM.
For `CC(C)C[C@H](NC(=O)[C@@H](O)[C@H](N)Cc1ccccc1)C(=O)O` [UBENIMEX], the IC50 in assay [1] was found to be 253 µM.
